What was measured:
[1] = molecular target: T1, Melanocyte-stimulating hormone receptor (Homo sapiens, UniProt Q01726); experiment: Inhibitory activity against hMC1R transfected in HEK293 cells; type: cell-based
How it was run: (§1)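 Competition binding on whole HEK293 cells stably expressing the human receptor, seeded 48 h prior. Binding buffer was MEM, 25 mM HEPES pH 7.4, 0.2% BSA, 1,10-phenanthroline, leupeptin and bacitracin. Cells washed and lysed, then gamma counted. IC50 from nonlinear least-squares fit; mean of two experiments in triplicate.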
Target sequence in this assay (Q01726 whole entry): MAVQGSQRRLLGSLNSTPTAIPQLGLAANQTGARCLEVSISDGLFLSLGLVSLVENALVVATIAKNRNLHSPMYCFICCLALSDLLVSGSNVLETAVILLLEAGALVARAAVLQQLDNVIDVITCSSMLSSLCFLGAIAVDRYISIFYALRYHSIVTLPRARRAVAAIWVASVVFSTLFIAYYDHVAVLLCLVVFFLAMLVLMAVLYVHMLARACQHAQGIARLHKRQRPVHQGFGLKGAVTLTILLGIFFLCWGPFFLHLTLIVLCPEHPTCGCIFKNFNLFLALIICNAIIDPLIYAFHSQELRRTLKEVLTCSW

Melanocortin receptor 3 [2] = molecular target: T2, Melanocortin receptor 3 (Homo sapiens, UniProt P41968); experiment: Inhibitory activity against hMC3R transfected in HEK293 cells; type: cell-based; how it was run: as §1
T2 sequence (P41968 whole entry): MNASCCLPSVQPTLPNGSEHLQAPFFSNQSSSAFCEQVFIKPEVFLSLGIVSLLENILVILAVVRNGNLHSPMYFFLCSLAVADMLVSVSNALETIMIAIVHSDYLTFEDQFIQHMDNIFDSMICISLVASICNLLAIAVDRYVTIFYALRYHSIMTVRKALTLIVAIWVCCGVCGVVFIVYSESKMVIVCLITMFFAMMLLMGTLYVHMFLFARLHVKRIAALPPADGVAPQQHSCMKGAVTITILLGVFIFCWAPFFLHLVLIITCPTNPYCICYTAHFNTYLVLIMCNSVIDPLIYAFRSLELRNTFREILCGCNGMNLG

Melanocortin receptor 4 [3] = molecular target: T3, Melanocortin receptor 4 (Homo sapiens, UniProt P32245); experiment: Inhibitory activity against hMC4R transfected in HEK293 cells; type: cell-based; how it was run: as §1
T3 sequence (P32245 whole entry): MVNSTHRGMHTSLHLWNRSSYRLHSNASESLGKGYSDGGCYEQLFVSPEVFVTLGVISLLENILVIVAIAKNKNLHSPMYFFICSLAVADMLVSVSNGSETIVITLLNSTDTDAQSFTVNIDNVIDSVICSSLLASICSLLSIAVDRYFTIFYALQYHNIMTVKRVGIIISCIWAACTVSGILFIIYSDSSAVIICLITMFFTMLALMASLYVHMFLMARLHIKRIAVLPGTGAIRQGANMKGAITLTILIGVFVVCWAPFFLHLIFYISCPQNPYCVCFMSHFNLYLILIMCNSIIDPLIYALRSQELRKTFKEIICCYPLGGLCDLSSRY

Melanocortin receptor 5 [4] = molecular target: T4, Melanocortin receptor 5 (Homo sapiens, UniProt P33032); experiment: Inhibitory activity against hMC5R transfected in HEK293 cells; type: cell-based; how it was run: as §1
T4 sequence (P33032 whole entry): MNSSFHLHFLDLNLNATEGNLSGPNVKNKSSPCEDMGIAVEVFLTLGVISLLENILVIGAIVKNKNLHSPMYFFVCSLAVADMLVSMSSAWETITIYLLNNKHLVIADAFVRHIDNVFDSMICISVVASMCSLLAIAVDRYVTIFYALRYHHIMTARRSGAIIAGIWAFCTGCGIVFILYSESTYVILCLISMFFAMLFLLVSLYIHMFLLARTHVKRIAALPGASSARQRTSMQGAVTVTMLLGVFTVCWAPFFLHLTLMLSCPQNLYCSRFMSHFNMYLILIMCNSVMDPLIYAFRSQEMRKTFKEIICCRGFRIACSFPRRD

[5] = molecular target: T1, Melanocyte-stimulating hormone receptor; experiment: Activity against hMC1R transfected in HEK293 cells by intracellular cAMP accumulation; type: functional, cell-based
How it was run: (§2)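 HEK293 cells stably transfected with human receptor, grown to confluence in MEM with 10% FBS, seeded 48 h before assay. Cells preincubated 1 min at 37 °C in EBSS with IBMX (0.5 mM stock). Peptide added (10^-10 to 10^-5 M), 3 min at 37 °C. Stopped with ice-cold Tris/EDTA, boiled, cAMP measured by competitive binding kit. EC50 from nonlinear least-squares fit; mean of two experiments in triplicate.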

Melanocortin receptor 3 [6] = molecular target: T2, Melanocortin receptor 3; experiment: Activity against hMC3R transfected in HEK293 cells by intracellular cAMP accumulation; type: functional, cell-based; how it was run: as §2
Melanocortin receptor 4 [7] = molecular target: T3, Melanocortin receptor 4; experiment: Activity against hMC4R transfected in HEK293 cells by intracellular cAMP accumulation; type: functional, cell-based; how it was run: as §2
Melanocortin receptor 5 [8] = molecular target: T4, Melanocortin receptor 5; experiment: Activity against hMC5R transfected in HEK293 cells by intracellular cAMP accumulation; type: functional, cell-based; how it was run: as §2

Row | Compound | IC50 [1] [nM] | IC50 (Melanocortin receptor 3 [2]) [nM] | IC50 (Melanocortin receptor 4 [3]) [nM] | IC50 (Melanocortin receptor 5 [4]) [nM] | EC50 [5] [nM] | EC50 (Melanocortin receptor 3 [6]) [nM] | EC50 (Melanocortin receptor 4 [7]) [nM] | EC50 (Melanocortin receptor 5 [8]) [nM] | %max [5] [%] | %max (Melanocortin receptor 3 [6]) [%] | %max (Melanocortin receptor 4 [7]) [%] | %max (Melanocortin receptor 5 [8]) [%] | Kb (Melanocortin receptor 3 [6]; read-out: pA2 (converted)) [nM] | Kb (Melanocortin receptor 5 [8]; read-out: pA2 (converted)) [nM]
1 | CCCC[C@@H]1NC(=O)CC[C@@H](C(N)=O)NC(=O)[C@H](Cc2c[nH]c3ccccc23)NC(=O)[C@H](CCCN=C(N)N)NC(=O)[C@@H](Cc2ccc3ccccc3c2)NC(=O)[C@H](CCCN=C(N)N)NC1=O | 1500 | 2.6 | 77 | 2.3 | > 10000 | > 10000 | 530 | > 10000 | – | – | – | – | – | –
2 | CCCC[C@@H]1NC(=O)CC[C@@H](C(N)=O)NC(=O)[C@H](Cc2c[nH]c3ccccc23)NC(=O)[C@H](CCCN=C(N)N)NC(=O)[C@@H](Cc2ccccc2)NC(=O)[C@@H](CCC(N)=O)NC1=O | – | – | – | – | – | – | – | – | 20 | 60 | 0 | 8 | – | –
3 | CCCC[C@@H]1NC(=O)CC[C@@H](C(N)=O)NC(=O)[C@H](Cc2c[nH]c3ccccc23)NC(=O)[C@H](CCCN=C(N)N)NC(=O)[C@@H](Cc2ccc3ccccc3c2)NC(=O)[C@H](CCCC)NC1=O | 3000 | 6 | 16 | 3.8 | > 1000 | > 10000 | 340 | 200 | 0 | 0 | 31 | 10 | – | –
4 | CCCC[C@@H]1NC(=O)CC[C@@H](C(N)=O)NC(=O)[C@H](Cc2c[nH]c3ccccc23)NC(=O)[C@H](CCCN=C(N)N)NC(=O)[C@@H](Cc2ccccc2)NC(=O)[C@@H]2CCCN2C1=O | > 10000 | 2700 | 2700 | 400 | > 10000 | > 10000 | 10000 | 850 | – | – | – | – | – | –
5 | CCCC[C@@H]1NC(=O)CC[C@@H](C(N)=O)NC(=O)[C@H](Cc2c[nH]c3ccccc23)NC(=O)[C@H](CCCN=C(N)N)NC(=O)[C@@H](Cc2ccc3ccccc3c2)NC(=O)[C@H](Cc2cnc[nH]2)NC1=O | > 10000 | 12 | 100 | 2.3 | > 10000 | > 10000 | > 10000 | > 10000 | – | – | – | – | – | –
6 | CCCC[C@@H]1NC(=O)CC[C@@H](C(N)=O)NC(=O)[C@H](Cc2c[nH]c3ccccc23)NC(=O)[C@H](CCCN=C(N)N)NC(=O)[C@@H](Cc2ccc3ccccc3c2)NC(=O)[C@H](CCC(=O)O)NC1=O | > 10000 | 140 | 34 | 44 | > 10000 | 2800 | > 10000 | > 10000 | 0 | 7 | 0 | 0 | – | –
7 | CCCC[C@@H]1NC(=O)CC[C@@H](C(N)=O)NC(=O)[C@H](Cc2c[nH]c3ccccc23)NC(=O)[C@H](CCCN=C(N)N)NC(=O)[C@@H](Cc2ccc3ccccc3c2)NC(=O)[C@H](C(C)C)NC1=O | 4000 | 1.7 | 180 | 2.2 | > 10000 | > 10000 | 16 | > 10000 | 0 | 0 | 13 | 0 | 3.98 | 2
8 | CCCC[C@@H]1NC(=O)CC[C@@H](C(N)=O)NC(=O)[C@H](Cc2c[nH]c3ccccc23)NC(=O)[C@H](CCCN=C(N)N)NC(=O)[C@@H](Cc2ccc3ccccc3c2)NC(=O)[C@@H](CCCN=C(N)N)NC1=O | – | – | – | – | – | – | – | – | 0 | 0 | 10 | 0 | – | –
9 | CCCC[C@@H]1NC(=O)CC[C@@H](C(N)=O)NC(=O)[C@H](Cc2c[nH]c3ccccc23)NC(=O)[C@H](CCCN=C(N)N)NC(=O)[C@@H](Cc2ccccc2)NC(=O)[C@H](CCC(N)=O)NC1=O | 1000 | 270 | > 10000 | 500 | 1000 | 1700 | > 10000 | 300 | – | – | – | – | – | –
10 | CCCC[C@@H]1NC(=O)CC[C@@H](C(N)=O)NC(=O)[C@H](Cc2c[nH]c3ccccc23)NC(=O)[C@H](CCCN=C(N)N)NC(=O)[C@@H](Cc2ccc3ccccc3c2)NC(=O)[C@H](Cc2c[nH]cn2)NC1=O | – | – | – | – | – | – | – | – | 0 | 0 | 0 | 0 | – | –
11 | CCCC[C@@H]1NC(=O)CC[C@@H](C(N)=O)NC(=O)[C@H](Cc2c[nH]c3ccccc23)NC(=O)[C@H](CCCN=C(N)N)NC(=O)[C@@H](Cc2ccccc2)NC(=O)[C@H](CC(=O)O)NC1=O | > 10000 | > 10000 | 150 | > 10000 | > 10000 | > 10000 | > 10000 | > 10000 | 0 | 0 | 0 | 0 | – | –
12 | CCCC[C@@H]1NC(=O)CC[C@@H](C(N)=O)NC(=O)[C@H](Cc2c[nH]c3ccccc23)NC(=O)[C@H](CCCN=C(N)N)NC(=O)[C@@H](Cc2ccc3ccccc3c2)NC(=O)[C@@H]2CCCN2C1=O | > 10000 | 13 | 1000 | 10 | > 10000 | > 10000 | > 10000 | > 10000 | 0 | 0 | 0 | 0 | – | –
13 | CCCC[C@@H]1NC(=O)CC[C@@H](C(N)=O)NC(=O)[C@H](Cc2c[nH]c3ccccc23)NC(=O)[C@H](CCCN=C(N)N)NC(=O)[C@@H](Cc2ccccc2)NC(=O)[C@H](CCC(=O)O)NC1=O | > 10000 | 1200 | > 10000 | 3060 | > 10000 | 4300 | > 10000 | > 10000 | – | – | – | – | – | –
14 | CCCC[C@@H]1NC(=O)CC[C@@H](C(N)=O)NC(=O)[C@H](Cc2c[nH]c3ccccc23)NC(=O)[C@H](CCCN=C(N)N)NC(=O)[C@@H](Cc2ccccc2)NC(=O)[C@@H](CCCN=C(N)N)NC1=O | – | – | – | – | – | – | – | – | 0 | 112 | 63 | 0 | – | –
15 | CCCC[C@@H]1NC(=O)CC[C@@H](C(N)=O)NC(=O)[C@H](Cc2c[nH]c3ccccc23)NC(=O)[C@H](CCCN=C(N)N)NC(=O)[C@@H](Cc2ccc3ccccc3c2)NC(=O)[C@H](CC(=O)O)NC1=O | > 10000 | 820 | 170 | 220 | > 10000 | > 10000 | > 10000 | > 10000 | – | – | – | – | – | –
16 | CCCC[C@@H]1NC(=O)CC[C@@H](C(N)=O)NC(=O)[C@H](Cc2c[nH]c3ccccc23)NC(=O)[C@H](CCCN=C(N)N)NC(=O)[C@@H](Cc2ccccc2)NC(=O)[C@H](CCCC)NC1=O | > 10000 | 250 | 600 | 70 | > 10000 | 300 | > 1000 | > 10000 | 0 | 27 | 50 | 0 | – | –
17 | CCCC[C@@H]1NC(=O)CC[C@@H](C(N)=O)NC(=O)[C@H](Cc2c[nH]c3ccccc23)NC(=O)[C@H](CCCN=C(N)N)NC(=O)[C@@H](Cc2ccccc2)NC(=O)[C@H](Cc2c[nH]cn2)NC1=O | > 10000 | 560 | 170 | 100 | > 10000 | 37 | 2000 | > 10000 | 0 | 147 | 48 | 0 | – | –
18 | CCCC[C@@H]1NC(=O)CC[C@@H](C(N)=O)NC(=O)[C@H](Cc2c[nH]c3ccccc23)NC(=O)[C@H](CCCN=C(N)N)NC(=O)[C@@H](Cc2ccccc2)NC(=O)[C@@H](CCC(=O)O)NC1=O | – | – | – | – | – | – | – | – | 0 | 54 | 0 | 0 | – | –
19 | CCCC[C@@H]1NC(=O)CC[C@@H](C(N)=O)NC(=O)[C@H](Cc2c[nH]c3ccccc23)NC(=O)[C@H](CCCN=C(N)N)NC(=O)[C@@H](Cc2ccccc2)NC(=O)[C@H]2CCCN2C1=O | – | – | – | – | – | – | – | – | 0 | 0 | 0 | 10 | – | –
20 | CCCC[C@@H]1NC(=O)CC[C@@H](C(N)=O)NC(=O)[C@H](Cc2c[nH]c3ccccc23)NC(=O)[C@H](CCCN=C(N)N)NC(=O)[C@@H](Cc2ccccc2)NC(=O)[C@H](CCCN=C(N)N)NC1=O | 1400 | 140 | 270 | 68 | > 10000 | 1.2 | 174 | > 10000 | – | – | – | – | – | –
21 | CCCC[C@@H]1NC(=O)CC[C@@H](C(N)=O)NC(=O)[C@H](Cc2c[nH]c3ccccc23)NC(=O)[C@H](CCCN=C(N)N)NC(=O)[C@@H](Cc2ccc3ccccc3c2)NC(=O)[C@@H](CC(=O)O)NC1=O | – | – | – | – | – | – | – | – | 0 | 0 | 0 | 0 | – | –
22 | CCCC[C@@H]1NC(=O)CC[C@@H](C(N)=O)NC(=O)[C@H](Cc2c[nH]c3ccccc23)NC(=O)[C@H](CCCN=C(N)N)NC(=O)[C@@H](Cc2ccccc2)NC(=O)[C@H](C(C)C)NC1=O | > 10000 | 600 | 2500 | 110 | > 10000 | 27 | 3000 | 180 | 0 | 108 | 25 | 75 | – | –

Reference: ChEMBL document CHEMBL1138987, “Development of cyclic gamma-MSH analogues with selective hMC3R agonist and hMC3R/hMC5R antagonist activities” (J Med Chem, 2006)
